A selection: hits, their analogues and other compounds. The true share with any hit is near 1.5%.
EBI2 block – EBI2 receptor antagonists, beta-arrestin recruitment, primary screen, cell-based, luminescence, 7a,25-OHC stimulation, uHTS. inhibition, % at 5 µM. actives 0.81% (n = 360,000). 7a,25-OHC stimulated; in the data active = inhibition above about 38%;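 note: enzyme fragment complementation signal reports receptor beta-arrestin coupling in cells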
Target sequence (P32249 whole entry, looked up, the tested form may be a part): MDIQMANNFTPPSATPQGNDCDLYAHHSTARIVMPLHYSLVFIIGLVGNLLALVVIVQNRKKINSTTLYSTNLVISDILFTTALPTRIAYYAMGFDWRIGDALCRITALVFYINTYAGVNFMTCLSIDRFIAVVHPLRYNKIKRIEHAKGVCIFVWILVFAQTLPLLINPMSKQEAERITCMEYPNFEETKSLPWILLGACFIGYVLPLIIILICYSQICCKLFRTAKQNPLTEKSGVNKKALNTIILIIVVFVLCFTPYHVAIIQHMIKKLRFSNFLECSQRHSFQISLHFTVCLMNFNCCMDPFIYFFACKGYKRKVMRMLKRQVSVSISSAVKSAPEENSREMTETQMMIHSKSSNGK
APJ antagonist – antagonists of human apelin receptor APJ, primary screen, CHO-K1 cells, beta-arrestin complementation, luminescence; inhibition, % at 20 µM; P35414; AID 2521, 2010; actives 0.32% (n = 330,000);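 active = inhibition above about 40% at 20 µM, limit read from the data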;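 note: cells challenged with 10 nM apelin-13 agonist together with compound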
CCR6 antag – CCR6 receptor antagonists, primary screen, cell-based, CHO-K1, luminescence, beta-arrestin, uHTS; CHO-K1 CCR6 PathHunter beta-arrestin, CCL20-stimulated; inhibition, % at 20 µM; actives 0.49% (n = 340,000); AID 493098, 2011;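 active = compounds whose inhibition of the agonist-driven luminescence signal at 20 µM reaches about 50%, limit read from the data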;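 note: cells stimulated with CCL20 at 14 nM final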
APJ agonist – agonists of human apelin receptor APJ, primary screen, CHO-K1 cells, PathHunter beta-arrestin, luminescence. P35414. 0% DMSO wells, 100% apelin. activation, % at 20 µM. actives 0.11% (n = 330,000). AID 2520, 2010;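 active = activation more than six SD over the plate average, tested at 20 µM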
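Test system: CHO-K1 APJ beta-arrestin complementation cell line. Amount: cell density 1000 per well. Controls: DMSO negative, 10 nM Apelin-13 positive. Signal: luminescent beta-gal fragment complementation, chemiluminescent substrate. Read-out basis: agonist-driven arrestin binding to APJ. Timing: compound stimulation 90 min at 25 °C, detection 60 min.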
CXCR6 block – CXCR6 receptor inhibitors, primary screen, cell-based, beta-arrestin, luminescence, CHO-K1 PathHunter, 1536-well; actives 0.36% (n = 360,000); inhibition, % at 20 µM; C-X-C chemokine receptor type 6 (Homo sapiens), O00574; in the data active = inhibition above about 34%, passing the limit was not always enough;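 note: antagonist mode with CXCL16 agonist at 10 nM final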
APJ antag confirm – APJ antagonists blocking beta-arrestin recruitment, confirmation, cell-based, luminescence, single concentration, uHTS hits | shares compounds with APJ antagonist | antagonist mode | inhibition, % at 20 µM | actives 66% (n = 950); in the data active = inhibition above about 50%
CXCR6 antag conf – CXCR6 receptor antagonists, confirmation, cell-based, single concentration, beta-arrestin, luminescence | shares compounds with CXCR6 block | CHO-K1 CXCR6 PathHunter beta-arrestin | inhibition, % at 20 µM | actives 65% (n = 700) | AID 602409, 2012;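 active = mean inhibition over four retests above 40%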;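 note: receptor stimulated with 10 nM CXCL16 agonist; beta-galactosidase fragment complementation upon beta-arrestin recruitment to receptor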
Each line names hits and unclear results; the compound was inactive in the other large screens (follow-up assays come after a bar, where shown).

CC(=O)c1cccc(Nc2nc(-c3cccc([N+](=O)[O-])c3)cs2)c1	APJ antagonist 52 | APJ antag confirm inactive
CC1CCN(S(=O)(=O)c2cn(CC(=O)Nc3cccc(C#N)c3)cn2)CC1	none
Cc1ccc(NC(=S)NNC(=O)c2ccc(N3CCOCC3)c([N+](=O)[O-])c2)cc1Cl	APJ antagonist 41.6 | APJ antag confirm 63.2
Cc1cc(N/N=C/c2ccc(O)cc2)c2cccc(C)c2n1	none
Cc1c(NS(=O)(=O)c2ccc(Cl)c(C(=O)OCC(=O)NCc3ccco3)c2)c(=O)n(-c2ccccc2)n1C	APJ antagonist 48.7 | APJ antag confirm inactive
COCc1cc(=O)[nH]c(Nc2nc3ccccc3o2)n1	none
O=C(COC(=O)c1cc2ccccc2oc1=O)c1cccc([N+](=O)[O-])c1	APJ antagonist 48, CCR6 antag 52 | APJ antag confirm 83
Cc1ccc(O)c(C(=O)CC(=O)c2ccc(Cl)cc2)c1	CCR6 antag 65, CXCR6 block 42 (no result: APJ antagonist, APJ agonist) | CXCR6 antag conf 45
CCC1C(=O)NCCN1C(=O)c1ccc(OC)c(OC2CCN(C(C)=O)CC2)c1 (configuration not stated)	none
O=C(CCN1C(=O)[C@@H]2Cc3ccccc3CN2C1=O)N[C@@H](C(=O)O)c1ccccc1	none
O=C(CNc1cccc(Cl)c1)c1ccc(Br)cc1	APJ antagonist 68.7, CCR6 antag 62.4 | APJ antag confirm 89.8
Cc1ccc(NC(=S)NNc2ccc(C(=O)O)cc2[N+](=O)[O-])cc1C	APJ antagonist 42, CXCR6 block 41 | APJ antag confirm inactive | CXCR6 antag conf 42
CCOC(=O)C1=C(C)NC2=C(C(=O)CC(c3cccs3)C2)C1c1cccs1 (configuration not stated)	APJ antagonist 41, CCR6 antag 54, CXCR6 block 42 | APJ antag confirm 73 | CXCR6 antag conf 45
O=C(CCC(=O)OCC(=O)c1ccc(Cl)cc1Cl)Nc1cccc2cccnc12	APJ antagonist 64, CCR6 antag 62 | APJ antag confirm 92
Cc1ccc(-c2c(C(=O)N/N=C/c3cccc(Cl)c3)nnn2-c2nonc2N)cc1	APJ antagonist 52.9 | APJ antag confirm 62.4
COc1ccc(NC(=O)Cc2coc3cc(C)ccc23)cn1	none
COC(=O)[C@@]12C[C@@H](CC(=O)NCCC(C)C)C(=O)N(Cc3ccc4c(c3)OCO4)C1=CCC(C)(C)C2	none (no result: APJ antagonist, CCR6 antag, APJ agonist, CXCR6 block)
COc1ccc(CN2C(=NC(=O)C3CCCCC3)SC3CS(=O)(=O)CC32)cc1 (configuration not stated)	none
COc1ccc(CCN2CC(C(=O)OCc3ccccc3Cl)CC2=O)cc1OC (configuration not stated)	none (no result: APJ antagonist, APJ agonist)
O=c1cc(-c2ccccc2)cc(-c2ccccc2)n1O	none
CCOC(=O)c1cc(-c2cc(OC)c(OC)c(OC)c2)nc2c1c(=O)[nH]c(=O)n2Cc1ccccc1	APJ antagonist 54.7 | APJ antag confirm inactive
CCN(CC)c1ccc2nc3ccc(N)cc3[n+](-c3ccccc3)c2c1	APJ antagonist 45, CCR6 antag 59 | APJ antag confirm 96
O=[N+]([O-])c1ccc(NCCCO)c(S(=O)(=O)N2CCOCC2)c1	none
CCc1ccc(C(=O)NNc2ccc(F)cc2)cc1	none
Cn1c(=NC(=O)COc2ccccc2)sc2cccc(F)c21	none

Compound activity from PubChem BioAssay.
